PMI act – activators of human PMI, primary screen, biochemical, fluorescence intensity, near-Km mannose 6-phosphate; AID 1214, 2008; purified human PMI, coupled resazurin fluorescence, 20 min; hits give high values; 1 = vehicle control, 0 substrate-free wells; 190,000 tested, 0.005% active; activation factor at 20 µM;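 active means activation factor of 2 or more at 20 µM, relative to plate controls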
PMI act hi M6P – human PMI activators, high substrate, primary screen, biochemical, fluorescence intensity, near-saturating mannose 6-phosphate; coupled PMI enzyme assay, resazurin fluorescence, 20 min; hits give high values; 1 = untreated enzyme, 0 = substrate-free blank; activation factor at 20 µM; Mannose-6-phosphate isomerase (Homo sapiens), P34949; 190,000 tested, 0.34% active;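 active means activation factor of 2 or more at 20 µM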
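Test system: human PMI in coupled enzyme assay; Input: PMI at 15 ng/mL final; Medium: HEPES buffer, pH 7.4; Schedule: 20 min incubation at room temperature; Technique: resorufin fluorescence at Ex 544/Em 590 nm; Compound: 20 µM single dose; Probe or stimulus: Near-saturating mannose-6-phosphate, 1.0 mM.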
TNAP act hi DEA – TNAP activators at high phosphate acceptor level, primary screen, biochemical, luminescence, uHTS; activation factor at 20 µM; Alkaline phosphatase, tissue-nonspecific isozyme (Homo sapiens), P05186; purified TNAP, CDP-star luminescence, 1 M DEA, 30 min; hits give high values; 0 = EDTA background, 1 = DMSO-only activity; 200,000 tested, under 10 active;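 active means activation factor at least 2 at 20 µM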
Target sequence (P05186 whole entry, looked up): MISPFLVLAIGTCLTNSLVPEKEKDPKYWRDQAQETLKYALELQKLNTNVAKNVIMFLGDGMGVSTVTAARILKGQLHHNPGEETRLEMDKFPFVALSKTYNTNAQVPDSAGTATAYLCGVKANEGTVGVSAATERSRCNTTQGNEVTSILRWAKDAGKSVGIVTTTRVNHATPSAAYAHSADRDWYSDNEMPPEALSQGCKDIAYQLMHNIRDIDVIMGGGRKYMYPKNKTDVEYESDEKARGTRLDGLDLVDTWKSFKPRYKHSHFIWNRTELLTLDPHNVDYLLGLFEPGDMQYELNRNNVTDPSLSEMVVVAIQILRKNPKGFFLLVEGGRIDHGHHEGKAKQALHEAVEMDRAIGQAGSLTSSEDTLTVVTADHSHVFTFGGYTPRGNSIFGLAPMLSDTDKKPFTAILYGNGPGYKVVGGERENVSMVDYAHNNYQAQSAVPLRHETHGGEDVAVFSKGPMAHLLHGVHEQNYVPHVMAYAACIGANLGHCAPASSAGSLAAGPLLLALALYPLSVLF
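Test system – human TNAP · Doses – 20 µM single point · Incubation – 30 min, room temperature · Signal – luminescent substrate turnover signal · Read-out basis – activation factor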
TNAP inh no acc – human TNAP enzyme inhibitors, primary screen, biochemical, luminescent, no phosphate acceptor, uHTS; Alkaline phosphatase, tissue-nonspecific isozyme (Homo sapiens), P05186; purified TNAP, CDP-star luminescence, 30 min; inhibition, % at 20 µM; 200,000 tested, 0.26% active; AID 1012, 2008;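 active means tissue-nonspecific alkaline phosphatase inhibition above about 50% at 20 µM in the single-dose screen, limit read from the data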
TNAP inh hi DEA – human TNAP enzyme inhibitors, primary screen, biochemical, luminescent, high phosphate acceptor level, uHTS; Alkaline phosphatase, tissue-nonspecific isozyme (Homo sapiens), P05186; purified TNAP, CDP-star luminescence, 1 M DEA; inhibition, % at 20 µM; 200,000 tested, 0.03% active;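 active means over 50% inhibition of tissue-nonspecific alkaline phosphatase at 20 µM in the single-dose screen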
Of the large screens only hits and unclear results are named; the others gave an inactive call. This is a sample that favours compounds with a hit; in the whole collection about 0.62% have one here.

CC(C)CCN1CN(S(=O)(=O)c2cccs2)c2nc3ccccc3nc21	none
Clc1ccc(C[n+]2csc3ccccc32)cc1	PMI act hi M6P 2.2
CSc1nc(-c2ccc(Cl)cc2)nn1S(=O)(=O)c1ccc(Cl)cc1	none
NS(=O)(=O)c1ccc(CCNC(=O)CNS(=O)(=O)c2cccc(Br)c2)cc1	TNAP inh no acc 76
FC(F)(F)c1cccc(CN2CCC(c3cc(-c4cccs4)n[nH]3)CC2)c1	none
O=c1cc(-c2cccc3ccccc23)[nH][nH]1	TNAP inh no acc 68.6
N#C/C(=C\c1ccc(O)c(O)c1)C(=O)N1CCCC1	TNAP inh no acc 72.6
Cc1ccc(-c2nc3sc(C(N)=O)c(N)c3c3c2CCCC3)cc1	PMI act hi M6P 2.4
COc1cc(/C=C(\C#N)c2nn(CCO)c(N)c2C#N)cc(OC)c1OC	PMI act hi M6P 2.2
CCO[C@@H]1OC(C(=O)N2CCOCC2)=C[C@H](c2ccccc2)[C@H]1CCCO	none
CCN1CCN(C(=O)NC(c2ccc(C)c(F)c2)C(Cl)Cl)CC1 (configuration not stated)	none
CSCCC(NS(=O)(=O)/C=C/c1ccccc1)C(=O)O (configuration not stated)	none
CC(C)c1cc(C(=O)N/N=C/c2cccnc2)n[nH]1	TNAP inh no acc 63
CCCC(=O)n1nc(-c2ccc(Cl)cc2)nc1SC	TNAP inh no acc 53.2
CSc1nncc(/C(C)=N\Nc2cccc(C)c2)n1	PMI act hi M6P 2.4
CCn1ncc(CN2CCCC(CNC(=O)c3ccc(F)cc3)C2)c1C (configuration not stated)	none (no result: PMI act, PMI act hi M6P)
Cc1cc(N2CCOCC2)ccc1/C=C\[N+](=O)[O-]	none
COc1ccc(C(=O)N2CCc3ccccc32)cc1	none
Cc1ccc(C(NC(=O)N2CCCC2)C(Cl)Cl)cc1F (configuration not stated)	PMI act hi M6P 2
CCOc1ccccc1NC(=O)C(Sc1nnnn1C)c1ccccc1 (configuration not stated)	none
Cc1cc(C)c2c(-n3cccc3)nn(C)c2n1	none
O=P(O)(O)c1ccccc1OCc1ccccc1	none
N#Cc1cc2c([nH]c1=S)CCCCCC2	PMI act hi M6P 2.1
O=C(COC(=O)c1ccccc1[N+](=O)[O-])Nc1cc(S(=O)(=O)N2CCOCC2)ccc1N1CCCC1	none
Fc1ccc(C[n+]2csc3ccccc32)cc1	none
COc1ccc(CCCC(=O)N/N=C/c2ccccc2OC)cc1	none
COc1cc(/C=N/Nc2cccc(C)c2)cc(Br)c1O	PMI act hi M6P 2.4
O=C(CSc1n[nH]c(-c2ccccc2)n1)c1ccc(O)c(O)c1	TNAP inh no acc 68.4
Clc1ccc(-c2cn3cccnc3n2)cc1Cl	PMI act hi M6P 2
CC(C)Cc1nnc(NC(=O)Cc2cccs2)s1	none
Nc1n[nH]c(-c2ccccc2[N+](=O)[O-])n1	TNAP inh no acc 86
S=c1nc[nH]c2c1sc1nc(N3CCOCC3)c3c(c12)CCCC3	PMI act hi M6P 2
O=C1CC(NNc2ccccc2)C(=O)N1c1ccc(N2CCCCC2)cc1 (configuration not stated)	PMI act hi M6P 2.7
CCOCCCNC(=S)NCCCNc1nc2c(C)c(C)ccc2cc1C#N	PMI act hi M6P 2.1
CN(C)c1ccc(/C=C2\N=C(c3ccc(Cl)c([N+](=O)[O-])c3)NC2=O)cc1	TNAP inh no acc 50.5
CC(=O)NCCCNS(=O)(=O)c1ccc(C)cc1	none
Cc1ccc(S(=O)(=O)N(C)C)cc1NC(=S)N1CCCCC1CO (configuration not stated)	none

Screens: PubChem, Sanford-Burnham Center for Chemical Genomics
